16 molecules from ChEMBL document CHEMBL1124947, “Cationic antiprotozoal drugs. Trypanocidal activity of 2-(4'-formylphenyl)imidazo[1,2-a]pyridinium guanylhydrazones and related derivatives of quaternary heteroaromatic compounds” (J Med Chem, 1990) can be followed below.

Holding throughout (format): functional
In assay [1] the test system is Mus musculus. Nature of the assay: Trypanocidal Activity at I.C.E. value 0.68 when administered subcutaneously. The gist of the method: (§1)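 Mice, in groups of five per dose, were given a standard inoculum of blood-stage T. rhodesiense that is lethal to all untreated controls, then dosed subcutaneously. Usually 11 dose levels were used (2^n × 0.42 mg/kg).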
Assay [2] relates to Mus musculus. Nature of the assay: Trypanocidal Activity at I.C.E. value 0.53 when administered perorally.
Assay [3] concerns Mus musculus. Nature of the assay: Trypanocidal Activity at I.C.E. value 0.58 when administered subcutaneously. The essentials: as §1
Assay [4] has as its system Mus musculus. Nature of the assay: Trypanocidal Activity at I.C.E. value 0.51 when administered perorally.
For assay [5], the system named is Mus musculus. Nature of the assay: Trypanocidal Activity at I.C.E. value 0.20 when administered perorally.
For assay [6], the system named is Mus musculus. Nature of the assay: Trypanocidal Activity at I.C.E. value 0.30 when administered subcutaneously. The gist of the method:
(§2)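 Blood-stage T. rhodesiense infection came from a standard inoculum lethal to all untreated mice. Drug was given by subcutaneous injection to groups of five mice. Survival beyond 30 days counted as cure. […] Sub-curative doses scored 0, and data were normalized at each dose.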

For assay [7], the system named is Mus musculus. Nature of the assay: Trypanocidal Activity at I.C.E. value >0.5 when administered perorally.
In assay [8] the test system is Mus musculus. Nature of the assay: Trypanocidal Activity at I.C.E. value 0.79 when administered subcutaneously. The gist of the method: as §1
For assay [9], the system named is Mus musculus. Nature of the assay: Trypanocidal Activity at I.C.E. value 0.65 when administered perorally.
For assay [10], the system named is Mus musculus. Nature of the assay: Trypanocidal Activity at I.C.E. value 0.48 when administered subcutaneously. The gist of the method: as §2
Assay [11] deals with Mus musculus. Nature of the assay: Trypanocidal Activity at I.C.E. value 0.52 when administered perorally.
In assay [12] the test system is Mus musculus. Kind of assay: Trypanocidal Activity at I.C.E. value 0.86 when administered subcutaneously. The essentials:
as §1

Assay [13] deals with Mus musculus. Kind of assay: Trypanocidal Activity at I.C.E. value 0.7 when administered subcutaneously. The essentials:
as §1

For assay [14], the system named is Mus musculus. Nature of the assay: Trypanocidal Activity at I.C.E. value 0.67 when administered subcutaneously. The gist of the method: as §1
Assay [15] relates to Trypanosoma brucei rhodesiense. Nature of the assay: In Vitro measurement of inhibition of leucine uptake in cell culture of Trypanosoma rhodesiense. The following applies: read-out: ID50 (the source's name). The essentials:
(§3)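 Trypanosomes harvested from infected rats, cultured 3 h with several concentrations of drug, usually 0.1–100 µg/mL. Radiolabeled L-leucine uptake measured. ID50 is the concentration in µg/mL giving 50% inhibition of incorporation.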

In assay [16] the test system is Trypanosoma brucei rhodesiense. Nature of the assay: In Vitro measurement of inhibition of thymidine uptake in cell culture of Trypanosoma rhodesiense. The settings on record: read-out: ID50 (the source's name). The essentials: (§4)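 Parasites harvested from infected rats and incubated 3 h across a drug concentration series, usually 0.1–100 µg/mL. Incorporation of radiolabeled thymidine measured. ID50 is the concentration (µg/mL) producing 50% inhibition.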

In assay [17] the test system is Mus musculus. Kind of assay: Trypanocidal Activity at I.C.E. value 0.55 when administered subcutaneously. The essentials: as §1
The subject of assay [18] is Mus musculus. Nature of the assay: Trypanocidal Activity at I.C.E. value 0.76 when administered subcutaneously. The essentials: as §1
The subject of assay [19] is Mus musculus. Nature of the assay: Trypanocidal Activity at I.C.E. value 0.62 when administered subcutaneously. The essentials: as §1
Assay [20] has as its system Mus musculus. Nature of the assay: Trypanocidal Activity at I.C.E. value 0.83 when administered subcutaneously. The gist of the method:
as §1

Assay [21] deals with Mus musculus. Kind of assay: Trypanocidal Activity at I.C.E. value 0.28 when administered perorally.
The test system of assay [22] is Mus musculus. Kind of assay: Trypanocidal Activity at I.C.E. value 0.31 when administered perorally.
For assay [23], the system named is Mus musculus. Nature of the assay: Trypanocidal Activity at I.C.E. value 0.34 when administered subcutaneously. The essentials: as §2
For assay [24], the system named is Mus musculus. Nature of the assay: Trypanocidal Activity at I.C.E. value 0.66 when administered subcutaneously. The essentials: as §1
In assay [25] the test system is Mus musculus. Kind of assay: Trypanocidal Activity at I.C.E. value 0.28 when administered subcutaneously. The essentials:
as §2

Assay [26] has as its system Mus musculus. Nature of the assay: Trypanocidal Activity at I.C.E. value 0.65 when administered subcutaneously. The gist of the method: as §1
Assay [27] deals with Trypanosoma brucei rhodesiense. Kind of assay: In Vitro Trypanosomal activity in rats was measured uptake of radiolabeled Leucine. The settings on record: read-out: ID50 (the source's name). The gist of the method:
as §3

The subject of assay [28] is Trypanosoma brucei rhodesiense. Nature of the assay: In Vitro Trypanosomal activity in rats was measured uptake of radiolabeled Thymidine. The following applies: read-out: ID50 (the source's name). The gist of the method:
as §4

The subject of assay [29] is Mus musculus. Nature of the assay: Trypanocidal Activity at I.C.E. value >0.15 when administered subcutaneously. The essentials: as §1

Some results are limits rather than exact numbers.

In the case of `Br.Cn1c(COc2ccc(/C=N/NC3=NCCN3)cc2)[n+](C)c2ccccc21.[Br-]`, the CD50 in assay [1] turned out to be 0.2 mg/kg; in [2], 13 mg/kg.
Take `Br.C[n+]1c(-c2ccc(/C=C/C=N/NC3=NCCCN3)cc2)cn2ccccc21.[Br-]`: the CD50 came to 0.06 mg/kg in assay [3] and 13 mg/kg in assay [4].
As for `C[n+]1c(-c2ccc(/C=N/NC(=N)N3CCSC3)cc2)cn2ccccc21.Cc1ccc(S(=O)(=O)O)cc1.Cc1ccc(S(=O)(=O)[O-])cc1`, the CD50 stood at 212 mg/kg in [5] and 13 mg/kg in [6].
For the molecule `Br.C[n+]1c(/C=C/c2ccc(/C=N/NC3=NCCN3)cc2)cn2ccccc21.[Br-]`, the figures for the CD50 in assay [7] and in [8] were 13 mg/kg and 0.2 mg/kg, respectively.
For the molecule `CN(C)C(=N)N/N=C/c1ccc(-c2cn3ccccc3[n+]2C)cc1.I.[I-]`, the CD50 is 6.6 mg/kg in assay [9] and 0.2 mg/kg in assay [10].
Take `Br.Cc1cccc2n1cc(/C=C/c1ccc(/C=N/NC3=NCCN3)cc1)[n+]2C.[Br-]`: the CD50 in assay [11] worked out at 26 mg/kg; in [12], 0.4 mg/kg.
On to `Br.Cc1cccc2n1cc(COc1ccc(/C=N/NC3=NCCCN3)cc1)[n+]2C.[Br-]`, for which the CD50 in assay [13] amounted to 0.8 mg/kg; in assay [14] it was 0.4 mg/kg.
For the molecule `Br.CSC(=N)N/N=C/c1ccc(-c2cn3ccccc3[n+]2C)cc1.[Br-]`, the results for the IC50 in assay [15] and in assay [16] were 5.8 µg/mL and 3.8 µg/mL, respectively. The molecule also registered a CD50 in assay [17] of 6.6 mg/kg.
Molecule `Br.Cc1ccc2n(c1)cc(-c1ccc(/C=N/NC3=NCCCN3)cc1)[n+]2C.[Br-]` gave a CD50 in assay [18] of 0.2 mg/kg.
Turning to `Cc1ccc(S(=O)(=O)[O-])cc1.Cc1cccc2n1cc(/C=C/c1ccc(/C=N/NC(=O)c3ccc(N)cc3)cc1)[n+]2C`, the CD50 in [19] was found to be 6.6 mg/kg.
For `CCCCSc1ccc2n(c1)cc(-c1ccc(/C=N/NC(=N)N)cc1)[n+]2C.Cc1ccc(S(=O)(=O)O)cc1.Cc1ccc(S(=O)(=O)[O-])cc1`, the CD50 worked out at 0.4 mg/kg in assay [20] and 106 mg/kg in assay [21].
Regarding `Br.C[n+]1c(-c2ccc(/C=C/C=N/NC(=N)N3CCCC3)cc2)cn2ccccc21.[Br-]`, the figures for the CD50 in assay [22] and in assay [23] were 53 mg/kg and 0.8 mg/kg, respectively.
Regarding `Br.CC/N=C(\NCC)N/N=C/c1ccc(-c2cn3cc(C)ccc3[n+]2C)cc1.[Br-]`, the CD50 in [24] came out at 1.6 mg/kg.
As for `Cc1ccc2n(c1)cc(-c1ccc(/C=N/Nc3nccs3)cc1)[n+]2C.[Br-]`, the CD50 in [25] was 106 mg/kg.
For the molecule `C[n+]1c(-c2ccc(/C=N/Nc3nc[nH]n3)cc2)cn2ccccc21.[Br-]`, the CD50 in assay [26] was 0.8 mg/kg. In addition, the IC50 is over 10 µg/mL in [27] and 0.5 µg/mL in [28].
In the case of `C[n+]1c(-c2ccc(/C=N/NC(=N)N[N+](=O)[O-])cc2)cn2ccccc21.[Br-]`, the CD50 in [29] is under 26 mg/kg.
